From paper PMC9647114 (Journal of Clinical and Translational Hepatology, 2022)
Bridges are numbered along the chain shown (N, C = ends). Where no end group is shown, it is not given here.

Experiments:
integrin a6 = conditions: peptide identified by phage display; cited from earlier work
[1] = system: orthotopic HCC-H22 tumors; assay: NIRF imaging and biodistribution, orthotopic HCC-H22 tumor model; format: in vivo, mice; conditions: orthotopic HCC-H22, tumor and major organs 48 h after injection, Fig. 3
Summary of the method: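 Nude mice carried orthotopic luciferase-tagged H22 liver lesions and received Cy7-labelled probe or Cy7-control peptide i.v. by tail vein. NIRF imaging used 740 nm excitation and a 780 nm filter. Mice were killed 48 h post-injection, and tumor, heart, liver, spleen, kidney, lung and brain were imaged ex vivo. Organ fluorescence intensity was quantified.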

[2] = system: orthotopic HCC-LM3 tumors; assay: NIRF imaging, orthotopic HCC-LM3 tumor model; format: in vivo, mice; conditions: post-injection; sustained until 24 h
[3] = system: subcutaneous HCC-LM3 tumor; assay: NIRF imaging and ex vivo biodistribution, subcutaneous HCC-LM3 tumor model; format: in vivo; conditions: mice, i.v., statement of the discussion
H22 cells = assay: CCK-8 in vitro cytotoxicity assay; format: cell-based, mouse; conditions: 0 to 500 nM, 48 h or 72 h, Supplementary Fig. 3
Summary of the method: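 H22 mouse hepatoma cells grown in DMEM with 10% FBS and 1% pen/strep at 37°C, 5% CO2. Cells were seeded at 3×10^3 per well and left 24 h, then exposed to the Cy7-labelled peptide probe at 0–500 nM for 48 h or 72 h. CCK-8 reagent was then added for 2 h, and absorbance was read at 450 nm.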

HCC-LM3 cells = assay: Confocal fluorescence microscopy of probe binding to HCC-LM3 cells; format: cell-based, human; conditions: 6 nM probe, 2 h incubation, Fig. 1B
Summary of the method: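 HCC-LM3 cells were grown on glass coverslips for 24 h, then incubated with 6 nM Cy7-labelled probe for 2 h and washed three times in PBS. They were fixed in 4% paraformaldehyde, permeabilised with 0.2% Triton X-100 and blocked with 5% BSA. Staining used rabbit anti-integrin α6 (1:250, overnight, 4°C), then fluorescein goat anti-rabbit (1:1,000, 1 h, 37°C), with DAPI for nuclei. Imaged by confocal microscopy.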

major organs = assay: In vivo toxicity by H&E staining of major organs; conditions: imaging dose; heart, spleen, lung, kidney, brain of H22 tumor-bearing nude mice vs control group, Supplementary Fig. 9
[4] = system: subcutaneous HCC-LM3 tumors; assay: Photoacoustic imaging, subcutaneous HCC-LM3 tumors; format: in vivo, mice; conditions: after i.v. injection, 0 to 48 h
orthotopic HCC lesions = assay: NIRF imaging with Cy5 probe, orthotopic HCC mice; format: in vivo; conditions: i.v., Supplementary Fig. 1

Sequence: CRWYDENAC (disulfide 1-9 (inferred)) [RWY]
- Binding to integrin a6 (integrin a6): high specificity and affinity

Sequence: CRWYDENAC (disulfide 1-9 (inferred)) [Cy7-RWY]
- Ex vivo fluorescence signal in tumors [1]: high level of the fluorescence signal
- Time at which tumor fluorescence signal reached a steady level [2]: 6 h
- Renal clearance [3]: fast renal clearance
- Cytotoxicity (cell viability, CCK-8) (H22 cells): no significant cytotoxicity
- Fluorescence signal in cells by confocal microscopy (HCC-LM3 cells): Strong red fluorescence signals
- Cell and tissue damage in major organs (H&E) (major organs): did not find significant cell and tissue damage
- Time at which NIRF and PA signals in the tumor peaked [4]: 24 h
- Time at which NIRF and PA signals started to accumulate in the tumor [4]: 2 h

Sequence: CGGGGGGGC (cysteine pairing not given here) [Cy7-control, reference compound]
- Fluorescence signal in cells by confocal microscopy (HCC-LM3 cells): no fluorescence response

Sequence: CRWYDENAC (disulfide 1-9 (inferred)) [Cy5-RWY]
- Homing of probe to HCC lesions (NIRF) (orthotopic HCC lesions): specifically homed to HCC lesions
